Series [1] has as its target T1, ATP-dependent translocase ABCB1 (Homo sapiens, UniProt P08183). Briefly: Pgp transport inhibitory activity at 1 uM was measured by JC-1 accumulation assay method using JC-1 as substrate. The format is functional. In short, it runs like this:
(§1)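 JC-1 stock (1 mg/mL in DMSO) diluted to 5 μg/mL in PBS with 1 g/L glucose, then filtered to remove aggregates (monomer 0.2 μM final). Washed K562/DOX cells at 5×10^5/mL were incubated with JC-1 and compound concurrently at 37 °C, DMSO ≤0.5%. Fluorescence (485/590 nm) was followed to plateau, about 2 h. Accumulation is expressed as % of the 5 μM S9788 plate control after subtracting JC-1 alone. Mean of ≥2 experiments.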

Series [2] in a line: (§2) modulation factor: IC50 (uM). It is filed as functional.
Series [3] deals with T1, ATP-dependent translocase ABCB1. Briefly: Pgp transport inhibitory activity at 10 uM was measured by JC-1 accumulation assay method using JC-1 as substrate. It is filed as functional. In outline: as §1
The nature of series [4]: as §2. It is filed as functional. The source holds these as a separate data set.
Series [5] has as its system K562. Briefly: Ability to potentiate DOX cytotoxicity on K562/DOX MDR cells. Cell survival was assayed by MTT conversion. As to conditions: Homo sapiens. It is filed as functional, cell-based. In short, it runs like this: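 K562/DOX human erythroleukemia cells (doxorubicin-selected, Pgp-overexpressing; RPMI-1640 + 10% FCS) exposed 72 h to seven graded doxorubicin concentrations (six wells each) plus tested compound at 1 or 5 μM, DMSO ≤0.1% final. MTT formazan dissolved in DMSO, A570 read. Survival relative to untreated wells; DOX IC50 by linear interpolation; MF = IC50(DOX alone)/IC50(DOX + compound). Mean of ≥2 independent experiments.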

For series [6], the target named is T1, ATP-dependent translocase ABCB1. Briefly: Pgp transport inhibitory activity at 5 uM was measured by JC-1 accumulation assay method using JC-1 as substrate. The format is functional. In outline:
as §1

Bounds are passed on as bounds.

T1 sequence (P08183 whole entry): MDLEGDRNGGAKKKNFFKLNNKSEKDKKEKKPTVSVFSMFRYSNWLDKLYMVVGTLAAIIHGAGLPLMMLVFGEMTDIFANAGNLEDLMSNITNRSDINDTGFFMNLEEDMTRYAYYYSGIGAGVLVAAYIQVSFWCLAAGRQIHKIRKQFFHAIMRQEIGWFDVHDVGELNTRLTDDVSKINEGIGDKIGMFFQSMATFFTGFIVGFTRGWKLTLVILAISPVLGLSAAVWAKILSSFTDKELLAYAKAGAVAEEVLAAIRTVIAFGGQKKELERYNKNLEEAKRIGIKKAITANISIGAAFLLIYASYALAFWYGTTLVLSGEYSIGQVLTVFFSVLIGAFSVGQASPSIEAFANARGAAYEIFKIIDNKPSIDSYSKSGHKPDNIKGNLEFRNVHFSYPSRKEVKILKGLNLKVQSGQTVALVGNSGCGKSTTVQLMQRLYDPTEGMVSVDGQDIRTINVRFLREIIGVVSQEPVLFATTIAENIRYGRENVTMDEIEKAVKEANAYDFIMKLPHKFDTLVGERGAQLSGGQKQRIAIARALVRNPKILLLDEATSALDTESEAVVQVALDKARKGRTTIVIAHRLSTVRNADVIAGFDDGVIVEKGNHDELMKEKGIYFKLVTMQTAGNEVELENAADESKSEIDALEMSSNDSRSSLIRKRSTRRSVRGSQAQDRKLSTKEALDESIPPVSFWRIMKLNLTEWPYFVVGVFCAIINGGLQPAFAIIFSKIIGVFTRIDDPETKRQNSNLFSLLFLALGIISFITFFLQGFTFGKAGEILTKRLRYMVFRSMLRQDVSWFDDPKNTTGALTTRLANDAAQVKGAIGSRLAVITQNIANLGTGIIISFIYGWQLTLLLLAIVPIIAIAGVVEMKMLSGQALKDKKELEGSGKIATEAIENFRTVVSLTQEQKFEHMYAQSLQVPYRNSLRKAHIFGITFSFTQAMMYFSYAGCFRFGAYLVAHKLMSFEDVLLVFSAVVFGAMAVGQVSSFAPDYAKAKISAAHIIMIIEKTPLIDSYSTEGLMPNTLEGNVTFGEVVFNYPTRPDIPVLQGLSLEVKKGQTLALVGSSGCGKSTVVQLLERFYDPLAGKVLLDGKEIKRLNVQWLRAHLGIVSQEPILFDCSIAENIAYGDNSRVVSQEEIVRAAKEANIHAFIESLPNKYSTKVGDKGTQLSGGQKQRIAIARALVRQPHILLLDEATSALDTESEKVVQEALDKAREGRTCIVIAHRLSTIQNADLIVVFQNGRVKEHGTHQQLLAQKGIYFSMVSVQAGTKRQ

`COc1ccc(-c2cc(=O)c3c(OCC(=O)N4CCN(Cc5ccc(OC)c(OC)c5OC)CC4)cc(OCc4ccccc4)cc3o2)cc1OCc1ccccc1`: the “Relative JC-1 accumulation” value is given as 28 in series [1], 56 in series [3] and 50 in series [6]. For the same compound, the Modulation factor in series [2] was 14; in series [4], 45. Also, the IC50 in series [5] is 8 µM.
For the compound `COc1ccc(/C=C/C(=O)c2c(O)cc(OCC(=O)N3CCN(Cc4ccc(OC)c(OC)c4OC)CC3)cc2O)cc1O`, the figures for the “Relative JC-1 accumulation” value in series [1], in series [3] and in series [6] were 3, 21 and 17, respectively. Further, the Modulation factor is 9 in series [2] and 45 in series [4]. Further, in series [5], the IC50 is more than 20 µM.
For `COc1ccc(C2CC(=O)c3c(OC(C)=O)cc(OCC(=O)N4CCN(Cc5ccc(OC)c(OC)c5OC)CC4)cc3O2)cc1OC(C)=O` (stereo not given), the “Relative JC-1 accumulation” value in series [1] is 2; in series [3], 75; in series [6] it was 55. For the same compound, the Modulation factor in series [2] was 10; in series [4], 31. Further, in series [5], the IC50 is more than 20 µM.
For `COc1ccc(C2CC(=O)c3c(OC(=O)C(C)(C)C)cc(OCC(=O)N4CCN(Cc5ccc(OC)c(OC)c5OC)CC4)cc3O2)cc1OC(=O)C(C)(C)C` (stereo not given), the results for the “Relative JC-1 accumulation” value in series [1], in series [3] and in series [6] were 72, 75 and 82, respectively. Moreover, the Modulation factor in series [2] stood at 18; in series [4], 45. For the same compound, the IC50 in series [5] was more than 20 µM.
In the case of `COc1ccc(C2CC(=O)c3c(O)cc(OCC(=O)N4CCN(Cc5ccc(OC)c(OC)c5OC)CC4)cc3O2)cc1OC(C)=O` (stereo not given), the “Relative JC-1 accumulation” value in series [1] was 33; in series [3] it was 91; in series [6], 82. In addition, the Modulation factor in series [2] stood at 8; in series [4], 31. Further, the IC50 in series [5] is more than 20 µM.

For orientation: IC50 means the concentration at which inhibition is half-maximal.

(Values after ChEMBL document CHEMBL1132167, “Flavonoid-related modulators of multidrug resistance: synthesis, pharmacological activity, and structure-activity relationships” (J Med Chem, 1999).)
